Measured values from ChEMBL document CHEMBL1177727, “Diarylaniline derivatives as a distinct class of HIV-1 non-nucleoside reverse transcriptase inhibitors” (J Med Chem, 2010).
The source made the active and inactive calls. The rule behind the calls is not given here.

What was measured:
[1] = Selectivity index, ratio of CC50 for human H9 cells to EC50 for HIV1 3B; assay type: toxicity, cell-based
Procedure, shortened: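 SI = CC50/EC50 in H9 cells. Toxicity by XTT on mock-infected H9 cultures set up identically to the HIV-1 IIIB infection wells (same drug concentrations, media changes days 1 and 4, 6-day culture).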

[2] = tested on: Human immunodeficiency virus 1; experiment: Antiviral activity against HIV1 3B infected in human H9 cells assessed as inhibition of viral replication after 6 days by p24 antigen based assay; assay type: functional, organism-based
Procedure, shortened: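 H9 cells (3 × 10⁵ cells/mL) infected with HIV-1 IIIB, 125 TCID₅₀ per well, with drug diluted from 10 mg/mL DMSO master stocks; screening at 100, 20, 4, 0.8 µg/mL, with further dilutions for actives. Media replaced on days 1 and 4; supernatant p24 antigen capture on day 6. Run alongside AZT control; averages of three independent assays.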

H9 = experiment: Cytotoxicity against human H9 cells after 6 days by XTT assay; assay type: cell-based; conditions: h9, 144 h
Procedure, shortened: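 Mock-infected H9 human T cells (3 × 10⁵ cells/mL in RPMI 1640 with 10% fetal calf serum and L-glutamine, 37 °C, 5% CO₂) exposed to samples diluted from 10 mg/mL DMSO master stocks (screening at 100, 20, 4, 0.8 µg/mL). Media replaced on days 1 and 4, assay ended day 6. Viability by XTT, 50% cytotoxic concentration taken. Mean of three independent assays.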

[3] = tested on: Human immunodeficiency virus 1; experiment: Antiviral activity against HIV1 with reverse transcriptase 6005MR mutant infected in human MT2 cells assessed as inhibition of p24 antigen production after 4 days by ELISA; assay type: functional, organism-based; conditions: Human immunodeficiency virus 1, MT2, 96 h
Procedure, shortened: (§1)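 Drug-resistant HIV-1 strains (Panacos) at MOI 0.001 TCID₅₀/cell, mixed with compound dilutions in RPMI 1640/10% FBS and cells at 6×10⁵ cells/mL, 37 °C. Compound-containing fresh medium added on day 2; supernatant p24 ELISA on day 4. Averages of three independent assays.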

[4] = tested on: Human immunodeficiency virus 1; experiment: Resistant fold, ratio of EC50 for HIV1 with reverse transcriptase A17 (K103N, Y181C) mutant to EC50 for wild type HIV1 3B; assay type: functional
[5] = tested on: Human immunodeficiency virus 1; experiment: Antiviral activity against HIV1 with reverse transcriptase 8605MR mutant infected in human MT2 cells assessed as inhibition of p24 antigen production after 4 days by ELISA; assay type: functional, organism-based; conditions: Human immunodeficiency virus 1, MT2, 96 h; procedure, shortened: as §1
[6] = tested on: Human immunodeficiency virus 1; experiment: Antiviral activity against HIV1 with reverse transcriptase A17 (K103N, Y181C) mutant infected in human MT2 cells assessed as inhibition of p24 antigen production after 4 days by ELISA; assay type: functional, organism-based; conditions: Human immunodeficiency virus 1, MT2, 96 h; procedure, shortened: as §1
[7] = tested on: Human immunodeficiency virus 1; experiment: Antiviral activity against HIV1 with reverse transcriptase Y181C mutant infected in human MT2 cells assessed as inhibition of p24 antigen production after 4 days by ELISA; assay type: functional, organism-based; conditions: Human immunodeficiency virus 1, MT2, 96 h; procedure, shortened: as §1
[8] = tested on: Human immunodeficiency virus 1; experiment: Antiviral activity against wild type HIV1 3B infected in human MT2 cells assessed as inhibition of p24 antigen production after 4 days by ELISA; assay type: functional, organism-based; conditions: Human immunodeficiency virus 1, 3B, MT2, 96 h
Procedure, shortened: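 1 × 10⁴ MT-2 cells infected with HIV-1 IIIB (100 TCID₅₀) in RPMI 1640/10% FBS with graded compound overnight, then compound-free medium. Day-4 supernatants lysed in Triton X-100 and p24 measured by sandwich ELISA (HIVIG capture, anti-p24 mAb, TMB, A450) against a recombinant p24 standard curve. Triplicates; EC50 from percent inhibition via median-effect analysis.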

[9] = biological target: Human immunodeficiency virus type 1 reverse transcriptase (Human immunodeficiency virus 1) (UniProt Q72547); experiment: Inhibition of HIV1 DH012 reverse transcriptase
Procedure, shortened: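 Reverse transcriptase activity of primary isolate HIV-1 DH012 measured with a colorimetric HIV-1 RT kit following the manufacturer's protocol, in the presence of various compound concentrations. The kit reads RNA-dependent DNA polymerase activity.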

[10] = Human immunodeficiency virus 1, 3B, H9, 144 h, read-out: EC50

Structure (SMILES)	Ratio CC50/EC50 [1]	EC50 [2, 10]	CC50 (H9)	other results
Cc1cccc(C)c1Oc1ccc([N+](=O)[O-])c(Nc2ccc(C#N)cc2)c1	22	3.15 µM	69.6 µM	
Cc1cc(C=O)cc(C)c1Oc1cc(Nc2ccc(C#N)cc2)c([N+](=O)[O-])cc1[N+](=O)[O-]	38	1.53 µM	57.9 µM	
Cc1cc(C)c(Oc2ccc(N)c(Nc3ccc(C#N)cc3)c2)c(C)c1	699	0.073 µM	51 µM	
Cc1cc(Br)cc(C)c1Oc1cc(Nc2ccc(C#N)cc2)c([N+](=O)[O-])cc1[N+](=O)[O-]	> 301	0.172 µM	> 51.8 µM	
Cc1cc(C#N)cc(C)c1Oc1ccc(N)c(Nc2ccc(C#N)cc2)c1	711	0.07 µM	49.8 µM	
Cc1cc(Br)cc(C)c1Oc1cc(Nc2ccc(C#N)cc2)c(N)cc1[N+](=O)[O-]	2842	0.016 µM		EC50 [3]: 0.007 µM; Ratio EC50 [4]: 20.3; EC50 [5]: 0.02 µM; EC50 [6]: 0.254 µM; EC50 [7]: 1.3 µM; CC50 (H9; 144 h): 45.5 µM; EC50 [8]: 0.008 µM
Cc1cc(C)c(Oc2cc(Nc3ccc(C#N)cc3)c(N)cc2[N+](=O)[O-])c(C)c1	520	0.062 µM	32.2 µM	
Cc1cc(C#N)cc(C)c1Oc1ccc([N+](=O)[O-])c(Nc2ccc(C#N)cc2)c1	> 313	0.208 µM	> 65.1 µM	
Cc1cc(C#N)cc(C)c1Oc1cc(Nc2ccc(C#N)cc2)c([N+](=O)[O-])cc1[N+](=O)[O-]	> 14	4.19 µM	> 58.3 µM	
Cc1ccc(Nc2cc(Oc3c(C)cc(Br)cc3C)c([N+](=O)[O-])cc2[N+](=O)[O-])cc1	12	4.31 µM	53 µM	
Cc1cc(C)c(Oc2cc(Nc3ccc(C#N)cc3)c([N+](=O)[O-])cc2[N+](=O)[O-])c(C)c1	> 214	0.28 µM	> 59.8 µM	
Cc1ccnc2c1NC(=O)c1cccnc1N2C1CC1 [NEVIRAPINE]				EC50 [3]: > 3.7 µM; EC50 [5]: > 3.7 µM; EC50 [6]: > 3.7 µM; EC50 [7]: > 3.7 µM; EC50 [8]: 0.053 µM
Cc1cc(Br)cc(C)c1Oc1cc(Nc2ccc(Cl)cc2)c([N+](=O)[O-])cc1[N+](=O)[O-]				EC50 ([2]; h9): Not Active
Cc1cc(C=O)cc(C)c1Oc1ccc([N+](=O)[O-])c(Nc2ccc(C#N)cc2)c1	6	2.19 µM	14.2 µM	
Cc1cc(C)c(Oc2cc(Nc3ccc(C#N)cc3)c(N)cc2N)c(C)c1	714	0.07 µM	50 µM	
Cc1cc(Br)cc(C)c1Oc1cc(Nc2ccc([N+](=O)[O-])cc2)c([N+](=O)[O-])cc1[N+](=O)[O-]	> 1	> 49.7 µM	> 49.7 µM	
Cc1cc(Br)cc(C)c1Oc1cc(Nc2ccc(C#N)cc2)c(N)cc1[N+](=O)[O-].Cl	3035			EC50 ([2]; h9, read-out: EC50): 0.012 µM
Cc1cc(C)c(Oc2ccc([N+](=O)[O-])c(Nc3ccc(C#N)cc3)c2)c(C)c1	> 1000	0.067 µM	> 67 µM	
COc1ccc(Nc2cc(Oc3c(C)cccc3C)c([N+](=O)[O-])cc2[N+](=O)[O-])cc1	> 16	3.84 µM	> 61.1 µM	
COc1ccc(Nc2cc(Oc3c(C)cc(C)cc3C)c([N+](=O)[O-])cc2[N+](=O)[O-])cc1	> 20	2.99 µM	> 59.1 µM	
Cc1cc(Br)cc(C)c1Oc1ccc([N+](=O)[O-])c(Nc2ccc(C#N)cc2)c1	> 180	0.317 µM	> 57.1 µM	
Cc1cn([C@H]2C[C@H](N=[N+]=[N-])[C@@H](CO)O2)c(=O)[nH]c1=O [ZIDOVUDINE]	36019	0.052 µM	1870 µM	
Cc1cccc(C)c1Oc1cc(Nc2ccc(C#N)cc2)c([N+](=O)[O-])cc1[N+](=O)[O-]	> 113	0.545 µM	> 61.9 µM	
COc1ccc(Nc2cc(Oc3c(C)cc(Br)cc3C)c([N+](=O)[O-])cc2[N+](=O)[O-])cc1	14	3.63 µM	51.2 µM	
Cc1cc(Br)cc(C)c1Oc1ccc(N)c(Nc2ccc(C#N)cc2)c1	949	0.047 µM	44.6 µM	
Cc1cc(C#N)cc(C)c1Oc1cc(Nc2ccc(C#N)cc2)c(N)cc1N	1698	0.03 µM	51 µM	Activity [9]: Active; EC50 [3]: 0.033 µM; Ratio EC50 [4]: 73.3; EC50 [5]: 0.138 µM; EC50 [6]: 1.24 µM; EC50 [7]: 1.73 µM; EC50 [8]: 0.065 µM
Cc1cc(C#N)cc(C)c1Oc1cc(Nc2ccc(C#N)cc2)c(N)cc1[N+](=O)[O-]	20887	0.003 µM	62.7 µM	Activity [9]: Active; EC50 [3]: 0.005 µM; Ratio EC50 [4]: 18.9; EC50 [5]: 0.005 µM; EC50 [6]: 0.231 µM; EC50 [7]: 0.504 µM; EC50 [8]: 0.005 µM
Cc1cccc(C)c1Oc1cc(Nc2ccc(C#N)cc2)c(N)cc1N	16	3.23 µM	53.2 µM	
Cc1cc(C#N)cc(C)c1Oc1nc(Nc2ccc(C#N)cc2)nc(N)c1Br [ETRAVIRINE]				Ratio EC50 [4]: 9.9; EC50 [6]: 0.575 µM; EC50 [8]: 0.058 µM
Cc1cc(Br)cc(C)c1Oc1cc(Nc2ccc(C#N)cc2)c(N)cc1N	238	0.161 µM	38.4 µM	
